Screening results deposited in PubChem by several laboratories.
SKN-1 inh: inhibitors of C. elegans SKN-1 | inhibition, % at 21.8 µM | 360,000 compounds, 0.49% hits | AID 624304 | C. elegans VP596 Pgst-4::GFP/RFP ratio, acrylamide-induced, 24 h;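 active = interference check ratio from 0.5 to 1.5 plus GFP to RFP signal ratio inhibition reaching or exceeding a fixed threshold, cut at about 30% in these data, passing the limit was not always enough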
MT1-MMP act inh: blocks activation of human MT1-MMP. P50281. HT1080 RFP-PRO-GFP cells, GFP/RFP ratio fluorescence, overnight; percent of plate control window, DMSO zero. GFP/RFP ratio change, % at 20 µM. 360,000 compounds, 0.061% hits;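 active = GFP/RFP ratio change of at least 30% with cell ATP level not reduced by more than half and red fluorescence within 50% of control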
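Assay system: HT1080 cells carrying an RFP-PRO-GFP reporter | Dosing: Single dose of 20 µM compound, 1% DMSO final | Incubation: Cells overnight before dosing, compound overnight, 37 °C, 5% CO2 | Evaluation: GFP/RFP fluorescence ratio | Control set: DMSO and RFP-L50D-GFP cell wells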
iPSC survival up: enhancers of human iPSC single-cell survival | hiPSC single-cell survival, ATPlite luminescence; 100% = ROCK inhibitor wells, 0% = DMSO | survival enhancement, % at 20 µM | 360,000 compounds, 0.044% hits; in the data active = survival enhancement above about 18%;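 note: cells exposed to compounds for 16 hours before the ATP read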
PREPL inhibitor: inhibits the human prolyl oligopeptidase-like enzyme; Q4J6C6; recombinant PREPL, fluorescence polarization activity-based probe; inhibition, % at 5.96 µM; 320,000 compounds, 0.68% hits; in the data active = inhibition above about 43%;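 note: 0% = enzyme with DMSO and 100% = wells lacking enzyme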
Target sequence (Q4J6C6 whole entry, looked up): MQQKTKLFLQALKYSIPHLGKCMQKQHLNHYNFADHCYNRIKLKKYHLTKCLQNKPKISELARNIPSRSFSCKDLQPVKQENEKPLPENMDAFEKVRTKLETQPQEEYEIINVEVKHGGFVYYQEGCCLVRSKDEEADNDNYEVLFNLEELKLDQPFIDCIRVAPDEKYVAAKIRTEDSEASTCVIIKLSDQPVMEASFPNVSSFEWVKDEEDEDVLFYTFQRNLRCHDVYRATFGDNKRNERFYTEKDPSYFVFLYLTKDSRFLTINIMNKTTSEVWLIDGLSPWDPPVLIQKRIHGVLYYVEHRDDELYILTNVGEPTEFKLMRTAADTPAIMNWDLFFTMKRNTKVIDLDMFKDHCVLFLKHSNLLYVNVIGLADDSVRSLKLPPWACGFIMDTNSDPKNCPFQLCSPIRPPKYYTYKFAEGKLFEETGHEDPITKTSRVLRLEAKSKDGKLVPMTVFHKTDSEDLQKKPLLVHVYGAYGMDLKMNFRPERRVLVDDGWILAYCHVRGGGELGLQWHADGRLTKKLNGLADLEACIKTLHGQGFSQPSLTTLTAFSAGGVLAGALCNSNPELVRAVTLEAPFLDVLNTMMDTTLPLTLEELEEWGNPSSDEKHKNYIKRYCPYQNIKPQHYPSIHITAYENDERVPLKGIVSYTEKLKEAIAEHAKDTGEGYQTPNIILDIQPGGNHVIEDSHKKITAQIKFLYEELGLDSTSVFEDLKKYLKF
eLon inh: inhibits E. coli Lon protease; inhibition, % at 7.94 µM; purified E. coli Lon protease, fluorescence polarization; 360,000 compounds, 0.42% hits; P0A9M0; in the data active = inhibition above about 13%, passing the limit was not always enough;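 note: 0% = enzyme with probe and DMSO and 100% = no enzyme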
Tb MetRS inh: blocks T. brucei methionyl-tRNA synthetase activity; purified T. brucei MetRS, ATP depletion, Kinase-Glo luminescence; inhibition, % at 11.9 µM; 360,000 compounds, 0.4% hits;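 active = inhibition above a per-plate cutoff of the control wells' mean inhibition plus 3 SD, cut at about 5.5% in these data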;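 note: 0% = DMSO wells median and 100% = median of wells with control inhibitor compound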
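Test system: purified T. brucei MetRS enzyme. Also added: ATP, methionine and E. coli bulk tRNA substrates. Compound: 11.9 µM single point. Schedule: 15 min enzyme-compound preincubation, 2 h reaction, 10 min detection, 25 °C. Signal: luciferase luminescence of residual ATP, Kinase-Glo. Evaluation: percent inhibition versus plate control medians. Controls: DMSO wells, low control.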
Tb MetRS conf: confirmation of Trypanosoma brucei MetRS inhibitors. AID 624412. inhibition, % at 11.9 µM. shares compounds with Tb MetRS inh. 1,400 compounds, 93% hits. T. brucei MetRS enzyme, luminescence (ATP depletion); in the data active = inhibition above about 7%
Jurkat cytotox: counter-screen for T. brucei MetRS inhibitors: Jurkat cell cytotoxicity. inhibition, % at 8.3 µM. shares compounds with Tb MetRS inh. 1,400 compounds, 12% hits. Jurkat cells viability, ATP luminescence; in the data active = inhibition above about 15%;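 note: 0% = vehicle and 100% = reference inhibitor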
TbMetRS FP orth: T. brucei MetRS inhibition, orthogonal assay. inhibition, % at 11.9 µM. shares compounds with Tb MetRS inh. AID 651607. 1,400 compounds, 44% hits. purified T. brucei MetRS, fluorescence polarization; in the data active = inhibition above about 17%;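 note: 0% = vehicle wells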
* = called active by the depositor; . = no result shown. Only some compounds are listed: those with a hit (about 1.8% of all), similar ones and a draw of the others.

SMILES	SKN-1 inh	MT1-MMP act inh	iPSC survival up	PREPL inhibitor	eLon inh	Tb MetRS inh	Tb MetRS conf	Jurkat cytotox	TbMetRS FP orth
Cc1cccc(N(C)c2ccc3cc(S(=O)(=O)N4CCCC4)ccc3n2)c1	-8	4	0	12	-1	0	.	.	.
C=CCc1cccc(CNc2nc3ccccc3n2C(C)C)c1O	8	7	2	13	-5	6.7*	11*	9	1
CC1CCCC(C)N1CC(O)Cn1c2ccccc2c2ccccc21 (centres undefined)	12	-1	-1	1	-4	0	.	.	.
Cc1ccc(C(=O)NCCc2nc3ccccc3[nH]2)cc1[N+](=O)[O-]	7	-4	-2	2	1	77*	78*	20*	59*
CCN1C(N(C)CCc2cccs2)=N[C@@H](c2ccccc2)C(C(=O)OC)=C1C	14	-4	0	5	-8	0	.	.	.
CCCCCCCCCn1c2c(c(=N)c3c1CCC3)CCCC2	10	-38	0	.	-5	1	.	.	.
O=C(Cn1cnc2ccccc21)Nc1ccc(F)c(F)c1	3	8	-1	-14	-4	17*	30*	2	12
Cc1nn(-c2ccccc2)nc1C(=O)Nc1cccc(C(=O)NC2CC2)c1	-1	-4	-3	.	-2	-1	.	.	.
CC1CCCN(S(=O)(=O)c2cccc(C(=O)NCc3ccco3)c2)C1 (centres undefined)	-15	-1	-2	6	-2	0	.	.	.
COc1ccc(NC(=O)Nc2ccc3c(c2)C(=O)N([C@@H](C)CO)C[C@@H](C)[C@@H](CN(C)CC2CCCCC2)O3)cc1	-8	-5	-2	41	-2	0	.	.	.
Cc1cccc(NC(=O)CCCSc2nc3ccccc3[nH]2)c1	3	-1	1	3	5	17*	18*	7	6
Cc1ccc2nc(SCC(=O)N3CCN(C(=O)c4ccco4)CC3)[nH]c2c1	4	4	-1	4	-19	1	.	.	.
Cc1ccc(-c2ccc(CN3C(C(C)C)C(=O)N(Cc4cn(CCC5OCCO5)nn4)CCS3(=O)=O)cc2)c(C)c1 (centres undefined)	14	4	-1	.	3	0	.	.	.
COC(=O)c1ccccc1NC(=S)N1CCN(c2ccccc2)CC1	14	5	-1	-3	-4	0	.	.	.
Oc1ccc(/C=N/Nc2ccnc3cc(Cl)ccc23)c(O)c1	-10	-3	1	-2	-29	14*	22*	55*	47*
Cc1ccc(F)cc1NC(=O)COC(=O)C1CC2CCCC(C1)C2=O (centres undefined)	0	-1	0	.	1	0	.	.	.
O=C(Nc1cc(F)ccc1F)c1ccc(-n2cncn2)c([N+](=O)[O-])c1	-17	10	0	16	-6	36*	57*	2	33*
COc1cc(OC)cc(C(=O)NNC(=O)c2ccc(-n3cncn3)c([N+](=O)[O-])c2)c1	24	-3	0	3	3	6.0*	31*	3	17*
COC(=O)CN1C(=S)N(c2ccc(Cl)cc2)C(=O)C1CC(=O)Nc1ccc(Cl)cc1 (centres undefined)	19	2	0	-30	1	24*	39*	3	38*
COc1ccccc1-c1nnc(SC/C(O)=C(\C#N)c2nc3ccccc3[nH]2)n1C1CCCCC1	15	5	-1	-11	-4	1	.	.	.
Cc1ccc(NC(=O)CN(C)C(=O)c2ccc(C(F)(F)F)cc2)cc1	-1	2	-2	7	4	6.2*	26*	6	10
O=C(Nn1c(O)c(C=C2N=c3ccccc3=N2)sc1=S)c1ccc(Cl)cc1	9	8	4	12	-10	6.4*	21*	6	30*
CCc1ccc(OCC(=O)NNC(=O)c2ccc(-n3cncn3)c([N+](=O)[O-])c2)cc1	-13	4	0	.	-12	5.9*	35*	-8	17*
CCc1cccc(NC(=O)CCCSc2nc3ccccc3[nH]2)c1	8	2	0	-2	-1	26*	44*	6	17*
Cc1nc2ccccc2c(=O)n1CCc1ccccc1	3	-5	3	9	5	0	.	.	.
SMILES	SKN-1 inh	MT1-MMP act inh	iPSC survival up	PREPL inhibitor	eLon inh	Tb MetRS inh	Tb MetRS conf	Jurkat cytotox	TbMetRS FP orth
CCOC1=C2[C@@H](CN(S(=O)(=O)c3ccc(C)cc3)[C@H]2c2ccccc2Cl)[C@H]2C(=O)N(Cc3ccccc3)C(=O)[C@H]2C1	2	-6	1	.	2	0	.	.	.
CS(=O)(=O)N1CCN(c2ccccc2NC(=O)Nc2cccc(Cl)c2)CC1	-2	-1	0	6	0	8.4*	24*	-4	74*
CCOc1ccc(CNC(=O)CN2C(=O)C(c3ccccc3)Oc3cccnc32)cc1 (centres undefined)	10	2	0	1	-3	0	.	.	.
O=C(CSc1nc2ccc(Cl)cc2[nH]1)c1c[nH]c2ccccc12	10	-4	0	-12	0	15*	20*	-1	25*
O=C(Cc1ccccc1)N/N=C/c1cccn1-c1ccc([N+](=O)[O-])cc1	-3	5	0	7	-17	13*	34*	-2	17
O=C(NN1C(=O)/C(=C/c2ccc(O)cc2)SC1=S)c1ccccc1O	-1	-12	0	-34	-349	44*	58*	-1	33*
Fc1ccccc1NC(=S)NCCc1cccc(Cl)c1	-23	0	1	.	13	6.0*	17*	6	9
CC(=O)Oc1ccc(/C=C(\NC(=O)c2cccc(Br)c2)C(=O)Nc2ccc(C(=O)O)cc2)cc1	3	-3	-1	39	-1	6.2*	12*	-2	10
CCC(CC)N1CCN(CC2CC=CCC2)CC1 (centres undefined)	7	0	1	8	-4	-1	.	.	.
O=C(Nc1ccc(C(=O)O)cc1)/C(=C\C=C\c1ccccc1)NC(=O)c1ccc(Br)cc1	2	-2	1	-17	-7	21*	40*	1	39*
